Data published in ChEMBL document CHEMBL3758162, “Synthesis, biological characterization and molecular modeling insights of spirochromanes as potent HDAC inhibitors” (Eur J Med Chem, 2016).

Key:
[1] = Antiproliferative activity against human HCT116 cells assessed as cell viability after 72 hrs by CellTitre-Glo luminescent assay; assay type: functional, cell-based, HCT-116
A549 = assay: Antiproliferative activity against human A549 cells assessed as cell viability after 72 hrs by CellTitre-Glo luminescent assay; assay type: functional, cell-based
Histone deacetylase = assay: Inhibition of HDAC in human HeLa cells nuclear extract using Fluor de lys as substrate after 15 mins by fluorometric analysis; assay type: cell-based
K562 = assay: Antiproliferative activity against human K562 cells assessed as cell viability after 72 hrs by CellTitre-Glo luminescent assay; assay type: functional, cell-based
CYP1A2 = target: T1, CYP1A2 (Homo sapiens, UniProt P05177); assay: Inhibition of human CYP1A2 using 3-cyano-7-ethoxycoumarin as substrate at 10 uM after 15 mins by fluorimetric analysis; assay type: ADME; conditions: probe 3-cyano-7-ethoxycoumarin
T1 sequence (P05177 whole entry): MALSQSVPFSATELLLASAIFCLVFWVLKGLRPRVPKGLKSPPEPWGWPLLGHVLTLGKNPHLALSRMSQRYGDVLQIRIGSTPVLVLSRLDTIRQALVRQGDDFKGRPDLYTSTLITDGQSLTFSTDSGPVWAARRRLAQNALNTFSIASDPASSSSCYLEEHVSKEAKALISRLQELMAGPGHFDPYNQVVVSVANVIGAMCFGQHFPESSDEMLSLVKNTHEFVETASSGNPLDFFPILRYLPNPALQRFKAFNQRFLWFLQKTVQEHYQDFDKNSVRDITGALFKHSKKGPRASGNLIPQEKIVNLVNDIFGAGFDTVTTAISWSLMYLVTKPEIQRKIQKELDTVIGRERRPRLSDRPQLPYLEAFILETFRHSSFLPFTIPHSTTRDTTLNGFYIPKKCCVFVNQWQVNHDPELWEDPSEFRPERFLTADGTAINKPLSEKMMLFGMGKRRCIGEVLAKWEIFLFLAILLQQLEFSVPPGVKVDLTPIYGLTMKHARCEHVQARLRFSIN
In short: (§1)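 Test compounds at 10 µM in potassium phosphate buffer pH 7.4 with NADPH regenerating system (final 1.3 mM NADP⁺, 3.3 mM glucose 6-phosphate, 0.4 U/ml G6PDH); reaction started at 37 °C by adding Supersomes isoenzyme plus substrate. Enzyme and substrate amounts: CYP1A2 0.5 pmol, 5 µM CEC; CYP2C19 0.5 pmol, 25 µM CEC; CYP3A4 1 pmol, 50 µM BFC; CYP2D6 1.5 pmol, 1.5 µM AMMC. Stopped with acetonitrile/Tris base; fluorescence read; % inhibition versus enzyme without inhibitor; n≥2, mean.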

[2] = Solubility of the compound at pH 4.5; assay type: physicochemical; conditions: buffer
CYP2D6 = CYP2D6 (Homo sapiens, UniProt P10635); assay: Inhibition of human CYP2D6 using 3-[2-(N,N-diethyl-N-methylamino)ethyl]-7-methoxy-4-methylcoumarin as substrate at 10 uM after 30 mins by fluorimetric analysis; assay type: ADME; in short: as §1
Chain of CYP2D6 (P10635 whole entry): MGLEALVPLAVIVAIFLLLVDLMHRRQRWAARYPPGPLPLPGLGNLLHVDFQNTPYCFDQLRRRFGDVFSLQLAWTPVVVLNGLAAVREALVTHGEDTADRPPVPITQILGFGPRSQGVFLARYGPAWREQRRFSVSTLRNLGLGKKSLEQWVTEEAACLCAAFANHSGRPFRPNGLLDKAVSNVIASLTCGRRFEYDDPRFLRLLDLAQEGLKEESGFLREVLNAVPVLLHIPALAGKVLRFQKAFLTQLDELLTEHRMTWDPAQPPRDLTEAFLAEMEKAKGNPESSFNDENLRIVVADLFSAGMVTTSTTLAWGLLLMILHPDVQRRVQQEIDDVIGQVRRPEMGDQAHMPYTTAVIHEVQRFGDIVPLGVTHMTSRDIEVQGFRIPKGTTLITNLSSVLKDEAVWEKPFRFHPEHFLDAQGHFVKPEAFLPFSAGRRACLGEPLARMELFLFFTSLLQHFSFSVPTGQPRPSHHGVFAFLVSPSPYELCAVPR

CYP2C19 = CYP2C19 (Homo sapiens, UniProt P33261); assay: Inhibition of human CYP2C19 using 3-cyano-7-ethoxycoumarin as substrate at 10 uM after 30 mins by fluorimetric analysis; assay type: ADME; conditions: probe 3-cyano-7-ethoxycoumarin; in short: as §1
Chain of CYP2C19 (P33261 whole entry): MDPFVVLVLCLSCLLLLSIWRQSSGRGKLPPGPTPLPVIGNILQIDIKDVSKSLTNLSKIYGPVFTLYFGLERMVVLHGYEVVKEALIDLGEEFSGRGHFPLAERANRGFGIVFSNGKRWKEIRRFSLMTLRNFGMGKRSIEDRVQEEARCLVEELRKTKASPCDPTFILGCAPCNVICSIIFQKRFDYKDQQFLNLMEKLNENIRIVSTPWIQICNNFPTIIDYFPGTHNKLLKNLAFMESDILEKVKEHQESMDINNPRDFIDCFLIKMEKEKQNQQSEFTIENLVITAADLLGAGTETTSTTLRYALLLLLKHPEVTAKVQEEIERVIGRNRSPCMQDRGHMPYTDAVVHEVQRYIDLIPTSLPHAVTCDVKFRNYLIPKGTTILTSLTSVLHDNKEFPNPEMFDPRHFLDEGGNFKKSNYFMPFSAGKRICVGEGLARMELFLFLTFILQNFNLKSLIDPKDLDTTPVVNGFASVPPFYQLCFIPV

[3] = Metabolic stability in human liver microsomes assessed as compound remaining at 1 uM preincubated for 10 mins measured after 30 mins by LC-MS/MS analysis; assay type: ADME; conditions: liver microsomes, read-out: Stability
In short: (§2)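 Compound at 1 µM pre-incubated 10 min at 37 °C in potassium phosphate buffer pH 7.4 with 0.5 mg/mL mouse or human hepatic microsomes. Parent quantified by LC-MS/MS (ESI+, MRM, verapamil internal standard). % remaining = peak area at 30 min / area at 0 min × 100; n≥2, mean.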

[4] = Metabolic stability in mouse liver microsomes assessed as compound remaining at 1 uM preincubated for 10 mins measured after 30 mins by LC-MS/MS analysis; assay type: ADME; conditions: liver microsomes, read-out: Stability; in short: as §2
CYP3A4 = CYP3A4 (Homo sapiens, UniProt P08684); assay: Inhibition of human CYP3A4 using 7-benzyloxy-4-(trifluoromethyl)-coumarin as substrate at 10 uM after 30 mins by fluorimetric analysis; assay type: ADME; conditions: probe 7-benzyloxy-4-(trifluoromethyl)-coumarin; in short: as §1
Chain of CYP3A4 (P08684 whole entry): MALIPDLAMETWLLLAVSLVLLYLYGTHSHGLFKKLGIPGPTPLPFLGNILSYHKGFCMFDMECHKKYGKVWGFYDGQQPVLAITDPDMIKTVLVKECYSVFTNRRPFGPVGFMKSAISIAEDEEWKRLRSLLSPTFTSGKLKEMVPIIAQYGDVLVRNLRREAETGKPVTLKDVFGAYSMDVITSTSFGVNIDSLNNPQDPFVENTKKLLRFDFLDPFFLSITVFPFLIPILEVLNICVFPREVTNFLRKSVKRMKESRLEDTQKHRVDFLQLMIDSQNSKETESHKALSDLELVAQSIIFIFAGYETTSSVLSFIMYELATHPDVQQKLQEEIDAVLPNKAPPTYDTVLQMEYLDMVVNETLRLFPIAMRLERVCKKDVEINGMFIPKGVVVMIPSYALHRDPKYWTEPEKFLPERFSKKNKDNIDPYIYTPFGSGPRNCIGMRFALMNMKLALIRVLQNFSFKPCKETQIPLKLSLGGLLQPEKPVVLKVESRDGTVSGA

IC50 (A549; Homo sapiens, A549, 72 h) [nM] | IC50 (Histone deacetylase) [nM] | IC50 (K562; Homo sapiens, K562, 72 h) [nM] | inhibition at 0.25 h, 10 µM (CYP1A2) [%] | solubility [2] [µM] | inhibition at 0.5 h, 10 µM (CYP2D6) [%] | inhibition at 0.5 h, 10 µM (CYP2C19) [%] | remaining at 0.5 h, 1 µM [3] [%] | remaining at 0.5 h, 1 µM [4] [%] | inhibition at 0.5 h, 10 µM (CYP3A4) [%] | IC50 (A549; a549) [nM] | IC50 (K562; k562) [nM] | SMILES | IC50 ([1]; Homo sapiens, HCT-116, 72 h) [nM] | IC50 ([1]; hct-116) [nM]
3780 | 110 | 1110 | – | – | – | – | – | – | – | – | – | O=C(/C=C/c1ccc2c(c1)C(=O)CC1(CCCN(C(=O)c3ccccc3)CC1)O2)NO (racemic) | 617 | –
272 | 27 | 102 | 5 | > 500 | 41 | 59 | 31 | 31 | 64 | – | – | O=C(/C=C/c1ccc2c(c1)C(=O)CC1(CCN(CCc3ccccc3)C1)O2)NO (racemic) | 43 | –
4130 | 165 | 2010 | – | – | – | – | – | – | – | – | – | O=C(/C=C/c1ccc2c(c1)C(=O)CC1(CCCN(C(=O)c3ccccc3)C1)O2)NO (racemic) | 1330 | –
157 | 1 | 106 | – | – | – | – | 16 | 19 | – | – | – | O=C(/C=C/c1ccc2c(c1)C(=O)CC1(CCCN(CCc3ccccc3)C1)O2)NO (racemic) | 52 | –
– | 84 | – | – | – | – | – | – | – | – | 1060 | 441 | O=C(/C=C/c1ccc2c(c1)C(=O)CC1(CCCN(Cc3ccccc3)C1)O2)NO (single isomer, unassigned; (-)) | – | 326
642 | 196 | 283 | – | – | – | – | – | – | – | – | – | O=C(/C=C/c1ccc2c(c1)C(=O)CC1(CCN(Cc3ccc(F)cc3)C1)O2)NO (centres undefined) | 178 | –
– | 143 | – | – | – | – | – | – | – | – | 1460 | 523 | O=C(/C=C/c1ccc2c(c1)C(=O)CC1(CCCN(Cc3ccccc3)C1)O2)NO (stereo in doubt; 33j) | – | 447
839 | 56 | 430 | – | – | – | – | – | – | – | – | – | O=C(/C=C/c1ccc2c(c1)C(=O)CC1(CCCN(Cc3ccccc3)C1)O2)NO (racemic) | 385 | –
184 | 56 | 188 | 5 | > 500 | 52 | 81 | 27 | 39 | 41 | – | – | O=C(/C=C/c1ccc2c(c1)C(=O)CC1(CCCN(CCc3ccccc3)CC1)O2)NO (racemic) | 62 | –
180 | 85 | 51 | – | – | – | – | 16 | 8 | – | – | – | Cn1cc(CN2CCC3(CC(=O)c4cc(/C=C/C(=O)NO)ccc4O3)C2)c2ccccc21 (racemic) | 47 | –
260 | 114 | 46 | – | – | – | – | < 30 | 19 | – | – | – | Cn1cc(CN2CCCC3(CC2)CC(=O)c2cc(/C=C/C(=O)NO)ccc2O3)c2ccccc21 (racemic) | 60 | –
1160 | 34 | 552 | – | – | – | – | – | – | – | – | – | O=C(/C=C/c1ccc2c(c1)C(=O)CC1(CCCN(Cc3ccc(F)cc3)C1)O2)NO (racemic) | 372 | –
2110 | 187 | 533 | – | – | – | – | – | – | – | – | – | O=C(/C=C/c1ccc2c(c1)C(=O)CC1(CCN(C(=O)c3ccccc3)C1)O2)NO (racemic) | 510 | –
896 | 219 | 250 | – | – | – | – | – | – | – | – | – | O=C(/C=C/c1ccc2c(c1)C(=O)CC1(CN(CCc3ccccc3)C1)O2)NO | 220 | –
1330 | 81 | 376 | – | – | – | – | – | – | – | – | – | O=C(/C=C/c1ccc2c(c1)C(=O)CC1(CN(C(=O)c3ccccc3)C1)O2)NO | 294 | –
425 | 183 | 147 | – | – | – | – | 19 | 23 | – | – | – | Cn1cc(CN2CCCC3(CC(=O)c4cc(/C=C/C(=O)NO)ccc4O3)C2)c2ccccc21 (racemic) | 78 | –

Further lines, the molecule ahead of its results:

SMILES | IC50 (A549; Homo sapiens, A549, 72 h) [nM] | IC50 (Histone deacetylase) [nM] | IC50 (K562; Homo sapiens, K562, 72 h) [nM] | inhibition at 0.25 h, 10 µM (CYP1A2) [%] | solubility [2] [µM] | inhibition at 0.5 h, 10 µM (CYP2D6) [%] | inhibition at 0.5 h, 10 µM (CYP2C19) [%] | remaining at 0.5 h, 1 µM [3] [%] | remaining at 0.5 h, 1 µM [4] [%] | inhibition at 0.5 h, 10 µM (CYP3A4) [%] | IC50 (A549; a549) [nM] | IC50 (K562; k562) [nM] | IC50 ([1]; Homo sapiens, HCT-116, 72 h) [nM] | IC50 ([1]; hct-116) [nM]
O=C(/C=C/c1ccc2c(c1)C(=O)CC1(CCCNCC1)O2)NO (racemic) | 3120 | 134 | 5990 | – | – | – | – | – | – | – | – | – | 1080 | –
CC(=O)N1CCCC2(CC(=O)c3cc(/C=C/C(=O)NO)ccc3O2)C1 (racemic) | 14500 | 207 | 5600 | – | – | – | – | – | – | – | – | – | 3240 | –
O=C(/C=C/c1ccc2c(c1)C(=O)CC1(CCCN(Cc3ccc(F)cc3)CC1)O2)NO (racemic) | 333 | 149 | 144 | – | – | – | – | 11 | 25 | – | – | – | 63 | –
CCOC(=O)N1CCCC2(CC(=O)c3cc(/C=C/C(=O)NO)ccc3O2)C1 (racemic) | 2280 | 232 | 936 | – | – | – | – | – | – | – | – | – | 678 | –
CN1CCCC2(CC1)CC(=O)c1cc(/C=C/C(=O)NO)ccc1O2 (racemic) | 534 | 114 | 329 | 5 | > 500 | 5 | 9 | 79 | 62 | 12 | – | – | 98 | –
O=C(/C=C/c1ccc2c(c1)C(=O)CC1(CN(Cc3ccc(F)cc3)C1)O2)NO | 684 | 130 | 301 | – | – | – | – | – | – | – | – | – | 190 | –
O=C(/C=C/c1ccc2c(c1)C(=O)CC1(CNC1)O2)NO | 8580 | 228 | 2580 | – | – | – | – | – | – | – | – | – | 3680 | –
CC(=O)N1CCC2(CC(=O)c3cc(/C=C/C(=O)NO)ccc3O2)C1 (racemic) | > 50000 | 955 | > 50000 | – | – | – | – | – | – | – | – | – | > 50000 | –
CC(=O)N1CC2(CC(=O)c3cc(/C=C/C(=O)NO)ccc3O2)C1 | 47700 | 485 | 15100 | – | – | – | – | – | – | – | – | – | 10500 | –
CCOC(=O)N1CCCC2(CC1)CC(=O)c1cc(/C=C/C(=O)NO)ccc1O2 (racemic) | 5750 | 300 | 1660 | – | – | – | – | – | – | – | – | – | 1010 | –
CC(=O)N1CCCC2(CC1)CC(=O)c1cc(/C=C/C(=O)NO)ccc1O2 (racemic) | 20100 | 323 | 5180 | – | – | – | – | – | – | – | – | – | 3510 | –
CCOC(=O)N1CCC2(CC(=O)c3cc(/C=C/C(=O)NO)ccc3O2)C1 (racemic) | 837 | 150 | 721 | – | – | – | – | – | – | – | – | – | 351 | –
CCOC(=O)N1CC2(CC(=O)c3cc(/C=C/C(=O)NO)ccc3O2)C1 | 4870 | 286 | 1880 | – | – | – | – | – | – | – | – | – | 1230 | –
O=C(CCCCCCC(=O)Nc1ccccc1)NO [VORINOSTAT] | – | – | – | 25 | – | 25 | 69 | 93 | 82 | 35 | – | – | – | –
O=C(/C=C/c1ccc2c(c1)C(=O)CC1(CCCNC1)O2)NO (racemic) | 714 | 136 | 555 | – | – | – | – | – | – | – | – | – | 228 | –
O=C(/C=C/c1ccc2c(c1)C(=O)CC1(CCNC1)O2)NO (racemic) | 2320 | 131 | 4140 | – | – | – | – | – | – | – | – | – | 2270 | –
CN1CC2(CC(=O)c3cc(/C=C/C(=O)NO)ccc3O2)C1 | 429 | 168 | 168 | – | – | – | – | – | – | – | – | – | 178 | –
CN1CCC2(CC(=O)c3cc(/C=C/C(=O)NO)ccc3O2)C1 (racemic) | 357 | 119 | 198 | – | – | – | – | – | – | – | – | – | 146 | –
